According to ChEMBL document CHEMBL1156066 (J Med Chem, 2009):
≈ marks a conversion by molar mass, not a printed value.

Assays:
[1] = Lipophilicity, log D at pH 6.5; format: physicochemical; conditions: buffer
Procedure, shortened: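 Log D was measured by the octanol/water shake-flask method using phosphate buffered solution, pH 6.5.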

[2] = Cytotoxicity against human MT2 cells after 3 days by XTT assay; format: cell-based
Procedure, shortened: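 Uninfected MT-2 cells were exposed to 10-step 3-fold serial compound dilutions (30 mM DMSO stocks), run in parallel with the antiviral assay. Cell health was read by XTT after 3 days. CC50 was fitted with the same one-site equation as EC50.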

[3] = test system: Human immunodeficiency virus 1; assay: Antiviral activity against HIV1 clinical isolates; format: functional, organism-based
[4] = Terminal half life in rat at 5 mg/kg, iv; format: ADME, organism-based; parameters: dose 5 mg/kg, route intravenous; conditions: in vivo, read-out: beta t1/2 (converted)
[5] = Aqueous solubility of crystalline form of compound in buffer solution of pH 2.1 at 25 degC; format: physicochemical
[6] = Aqueous solubility of crystalline form of compound in buffer solution of pH 11 at 25 degC; format: physicochemical
[7] = test system: Rattus norvegicus; assay: AUC in rat at 5 mg/kg, po; format: ADME, organism-based, Plasma; parameters: dose 5 mg/kg, route oral; conditions: in vivo
[8] = Inhibition of HIV1 LAI gp120/CD4 interaction in human HeLa67 cells assessed as inhibition of viral entry after 3 days by luciferase reporter gene assay; format: cell-based
Procedure, shortened: (§1)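 HeLa 67 cells (HeLa expressing CD4, CCR5 and CXCR4; DMEM, 10% heat-inactivated FBS, penicillin/streptomycin) were plated at 10^5 cells/well the day before infection. They were then infected with HIV LAI-Δenv-luc pseudotyped with JRFL or LAI envelope, in the presence of 10-step 3-fold DMSO serial dilutions (30 mM stocks), run in duplicate. After 3 days at 37 C, firefly luciferase was read. EC50 was from a one-site fit.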

[9] = Oral bioavailability in dog at 5 mg/kg; format: ADME, organism-based, Canis lupus familiaris; conditions: in vivo
[10] = Aqueous solubility of crystalline form of compound in buffer solution of pH 6.5 at 25 degC; format: physicochemical
Procedure, shortened: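 Solubility of the crystalline solid was measured 24-72 h after adding it to phosphate buffered solution, pH 6.5, at room temperature.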

[11] = Metabolic stability in human liver microsomes assessed as half life; format: ADME, Microsome
[12] = Oral bioavailability in monkey at 5 mg/kg; format: ADME, organism-based, Macaca mulatta; conditions: rhesus monkey, in vivo
[13] = biological target: Cytochrome P450 2D6 (Homo sapiens, UniProt P10635); assay: Inhibition of recombinant CYP2D6; format: ADME
Chain of Cytochrome P450 2D6 (P10635 whole entry): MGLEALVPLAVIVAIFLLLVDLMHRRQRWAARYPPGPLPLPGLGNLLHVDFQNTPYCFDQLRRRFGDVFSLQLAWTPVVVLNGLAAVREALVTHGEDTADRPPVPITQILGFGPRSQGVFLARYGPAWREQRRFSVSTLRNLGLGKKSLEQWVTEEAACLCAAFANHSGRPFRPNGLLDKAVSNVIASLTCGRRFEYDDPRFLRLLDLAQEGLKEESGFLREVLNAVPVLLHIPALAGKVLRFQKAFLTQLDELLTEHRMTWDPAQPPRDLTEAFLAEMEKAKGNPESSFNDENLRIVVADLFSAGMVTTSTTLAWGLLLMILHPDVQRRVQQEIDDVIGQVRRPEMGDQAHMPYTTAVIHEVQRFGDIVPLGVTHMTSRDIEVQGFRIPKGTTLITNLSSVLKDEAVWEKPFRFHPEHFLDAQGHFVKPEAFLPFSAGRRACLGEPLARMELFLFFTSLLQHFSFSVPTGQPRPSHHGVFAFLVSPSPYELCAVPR

[14] = Inhibition of HIV1 JRFL gp120/CD4 interaction in human HeLa67 cells assessed as inhibition of viral entry after 3 days by luciferase reporter gene assay; format: cell-based; procedure, shortened: as §1
[15] = Permeability across human Caco-2 cell membrane at pH 6.5; format: ADME, cell-based; conditions: Caco-2, pH 6.5, read-out: permeability
[16] = biological target: Cytochrome P450 2C19 (Homo sapiens, UniProt P33261); assay: Inhibition of recombinant CYP2C19; format: ADME
Chain of Cytochrome P450 2C19 (P33261 whole entry): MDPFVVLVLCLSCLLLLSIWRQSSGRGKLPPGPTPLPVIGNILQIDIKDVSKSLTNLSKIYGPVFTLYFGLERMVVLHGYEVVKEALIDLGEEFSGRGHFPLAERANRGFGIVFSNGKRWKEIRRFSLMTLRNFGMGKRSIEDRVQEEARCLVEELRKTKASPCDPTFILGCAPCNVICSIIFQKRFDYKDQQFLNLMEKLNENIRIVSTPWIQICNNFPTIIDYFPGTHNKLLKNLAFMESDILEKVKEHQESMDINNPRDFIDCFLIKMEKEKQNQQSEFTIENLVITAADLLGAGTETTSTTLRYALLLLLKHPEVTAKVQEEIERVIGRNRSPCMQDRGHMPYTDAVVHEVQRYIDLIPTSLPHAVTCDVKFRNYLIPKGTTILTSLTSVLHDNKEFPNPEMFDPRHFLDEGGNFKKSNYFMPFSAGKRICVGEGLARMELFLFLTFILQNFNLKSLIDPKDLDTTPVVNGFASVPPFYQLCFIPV

[17] = biological target: Cytochrome P450 2C9 (Homo sapiens, UniProt P11712); assay: Inhibition of recombinant CYP2C9; format: ADME
Chain of Cytochrome P450 2C9 (P11712 whole entry): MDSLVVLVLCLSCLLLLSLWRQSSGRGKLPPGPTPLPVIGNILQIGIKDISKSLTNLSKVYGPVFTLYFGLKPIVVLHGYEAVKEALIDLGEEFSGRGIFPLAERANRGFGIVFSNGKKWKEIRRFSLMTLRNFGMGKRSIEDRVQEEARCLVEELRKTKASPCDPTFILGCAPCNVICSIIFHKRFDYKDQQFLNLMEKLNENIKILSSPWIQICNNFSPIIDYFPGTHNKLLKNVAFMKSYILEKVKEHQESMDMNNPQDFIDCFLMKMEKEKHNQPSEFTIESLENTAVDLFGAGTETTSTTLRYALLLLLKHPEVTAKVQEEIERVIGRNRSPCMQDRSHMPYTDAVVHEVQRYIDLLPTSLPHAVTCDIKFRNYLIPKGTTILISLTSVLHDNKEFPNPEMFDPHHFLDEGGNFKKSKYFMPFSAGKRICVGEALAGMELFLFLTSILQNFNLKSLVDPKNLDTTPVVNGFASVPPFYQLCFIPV

[18] = biological target: T1, Cytochrome P450 1A2 (Homo sapiens, UniProt P05177); assay: Inhibition of recombinant CYP1A2; format: ADME
T1 sequence (P05177 whole entry): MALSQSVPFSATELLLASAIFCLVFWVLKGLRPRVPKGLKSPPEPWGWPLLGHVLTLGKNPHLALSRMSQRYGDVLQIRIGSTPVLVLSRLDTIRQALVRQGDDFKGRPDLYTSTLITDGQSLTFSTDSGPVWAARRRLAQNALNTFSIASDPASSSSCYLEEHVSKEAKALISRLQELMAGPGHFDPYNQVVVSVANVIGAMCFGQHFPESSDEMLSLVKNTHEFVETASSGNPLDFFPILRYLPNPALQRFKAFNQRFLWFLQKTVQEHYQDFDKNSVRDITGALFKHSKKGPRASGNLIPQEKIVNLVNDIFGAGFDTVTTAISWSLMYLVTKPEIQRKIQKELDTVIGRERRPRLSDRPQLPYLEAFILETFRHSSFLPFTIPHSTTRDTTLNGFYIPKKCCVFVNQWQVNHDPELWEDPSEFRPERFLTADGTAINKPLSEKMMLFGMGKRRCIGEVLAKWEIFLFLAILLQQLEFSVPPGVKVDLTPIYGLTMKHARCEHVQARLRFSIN

[19] = biological target: Voltage-gated inwardly rectifying potassium channel KCNH2 (Homo sapiens, UniProt Q12809); assay: Inhibition of human ERG by channel flux assay
Chain of Voltage-gated inwardly rectifying potassium channel KCNH2 (Q12809 whole entry): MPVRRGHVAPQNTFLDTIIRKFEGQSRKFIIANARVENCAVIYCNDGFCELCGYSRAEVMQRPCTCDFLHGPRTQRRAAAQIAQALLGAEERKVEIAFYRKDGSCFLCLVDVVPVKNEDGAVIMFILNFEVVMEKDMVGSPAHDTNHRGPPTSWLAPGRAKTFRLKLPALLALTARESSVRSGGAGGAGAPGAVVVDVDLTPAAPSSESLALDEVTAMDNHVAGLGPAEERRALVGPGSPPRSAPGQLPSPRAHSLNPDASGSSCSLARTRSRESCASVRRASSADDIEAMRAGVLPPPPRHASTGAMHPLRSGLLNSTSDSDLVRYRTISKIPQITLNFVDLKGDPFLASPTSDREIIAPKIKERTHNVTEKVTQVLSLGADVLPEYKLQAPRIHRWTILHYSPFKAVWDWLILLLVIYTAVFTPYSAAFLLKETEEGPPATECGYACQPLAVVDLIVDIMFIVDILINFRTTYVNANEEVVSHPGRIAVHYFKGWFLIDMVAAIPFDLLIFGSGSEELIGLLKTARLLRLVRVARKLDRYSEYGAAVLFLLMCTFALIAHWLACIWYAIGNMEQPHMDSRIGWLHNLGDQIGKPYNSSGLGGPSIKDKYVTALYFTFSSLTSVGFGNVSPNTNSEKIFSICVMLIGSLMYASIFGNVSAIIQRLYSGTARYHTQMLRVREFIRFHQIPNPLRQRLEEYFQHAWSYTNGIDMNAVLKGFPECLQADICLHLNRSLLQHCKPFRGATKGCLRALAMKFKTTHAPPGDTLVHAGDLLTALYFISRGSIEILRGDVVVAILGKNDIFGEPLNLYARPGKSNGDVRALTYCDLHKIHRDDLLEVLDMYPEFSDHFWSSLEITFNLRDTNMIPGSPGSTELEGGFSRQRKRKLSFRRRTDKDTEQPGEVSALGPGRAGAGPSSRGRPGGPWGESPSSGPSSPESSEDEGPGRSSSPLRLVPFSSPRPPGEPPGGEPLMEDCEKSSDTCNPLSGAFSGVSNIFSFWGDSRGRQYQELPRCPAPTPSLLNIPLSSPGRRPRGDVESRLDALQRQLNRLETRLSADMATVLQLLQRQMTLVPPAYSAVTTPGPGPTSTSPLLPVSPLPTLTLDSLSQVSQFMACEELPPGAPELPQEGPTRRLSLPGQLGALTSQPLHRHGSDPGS

[20] = biological target: T2, Cytochrome P450 3A4 (Homo sapiens, UniProt P08684); assay: Inhibition of recombinant CYP3A4 using 7-benzyloxyresorufin as substrate; format: ADME
T2 sequence (P08684 whole entry): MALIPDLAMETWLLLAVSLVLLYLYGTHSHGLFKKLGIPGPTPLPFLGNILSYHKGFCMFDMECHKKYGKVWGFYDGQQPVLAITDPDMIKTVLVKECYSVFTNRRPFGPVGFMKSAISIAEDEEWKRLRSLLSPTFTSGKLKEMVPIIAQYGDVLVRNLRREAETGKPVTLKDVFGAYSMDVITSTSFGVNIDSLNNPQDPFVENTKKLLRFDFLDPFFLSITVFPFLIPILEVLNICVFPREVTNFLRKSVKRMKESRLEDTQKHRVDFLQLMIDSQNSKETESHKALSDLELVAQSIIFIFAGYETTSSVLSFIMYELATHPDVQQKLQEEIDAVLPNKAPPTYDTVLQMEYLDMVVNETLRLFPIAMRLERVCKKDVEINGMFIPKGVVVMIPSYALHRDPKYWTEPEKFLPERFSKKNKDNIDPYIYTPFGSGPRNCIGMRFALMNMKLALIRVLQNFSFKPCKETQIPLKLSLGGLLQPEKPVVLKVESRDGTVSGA

[21] = biological target: T2, Cytochrome P450 3A4; assay: Inhibition of recombinant CYP3A4 using benzyloxy-4-(trifluoromethyl)coumarin as substrate; format: ADME

Row | Compound | logD [1] | CC50 at 72 h [2] [µM] | solubility [10] [µg/mL] | half-life [11] [min] | IC50 [13] [µM] | EC50 [14] [µM] | Papp [15] [×10⁻⁶ cm/s] | IC50 [16] [µM] | IC50 [17] [µM] | IC50 [18] [µM] | IC50 [19] [µM] | further results
1 | COc1ccnc2[nH]cc(C(=O)C(=O)N3CCN(C(=O)c4ccccc4)C[C@H]3C)c12 | 1.6 | > 300 | 200 (≈ 492 µM) | 37 | 9.7 | 0.00147 | 5.1 |  |  |  |  | EC50 [3]: 0.0615 µM; half-life [4]: 18 min; solubility [5]: 1300 µg/mL (≈ 3200 µM); solubility [6]: 3300 µg/mL (≈ 8120 µM); AUC [7]: 0.5 µg/h/mL; EC50 [8]: 0.00268 µM; bioavailability [9]: 77%; bioavailability [12]: 24%
2 | C[C@@H]1CN(C(=O)c2ccccc2)CCN1C(=O)C(=O)c1c[nH]c2ccncc12 | 1.2 | > 300 | 419 (≈ 1110 µM) | > 100 | > 40 | 0.576 | 1.9 | 17 | > 40 | > 40 | > 80 | 
3 | C[C@@H]1CN(C(=O)c2ccccc2)CCN1C(=O)C(=O)c1c[nH]c2cccnc12 | 0.9 | > 300 | 932 (≈ 2480 µM) | > 100 | > 40 | 0.0016 | 7.6 | 36 | > 40 | > 40 | > 80 | IC50 [20]: > 40 µM; IC50 [21]: > 40 µM
